Target: T1, Protein cereblon/3-hydroxy-3-methylglutaryl-coenzyme A reductase (Cricetulus griseus, UniProt P00347+G3H338)
T1 sequence (P00347 whole entry): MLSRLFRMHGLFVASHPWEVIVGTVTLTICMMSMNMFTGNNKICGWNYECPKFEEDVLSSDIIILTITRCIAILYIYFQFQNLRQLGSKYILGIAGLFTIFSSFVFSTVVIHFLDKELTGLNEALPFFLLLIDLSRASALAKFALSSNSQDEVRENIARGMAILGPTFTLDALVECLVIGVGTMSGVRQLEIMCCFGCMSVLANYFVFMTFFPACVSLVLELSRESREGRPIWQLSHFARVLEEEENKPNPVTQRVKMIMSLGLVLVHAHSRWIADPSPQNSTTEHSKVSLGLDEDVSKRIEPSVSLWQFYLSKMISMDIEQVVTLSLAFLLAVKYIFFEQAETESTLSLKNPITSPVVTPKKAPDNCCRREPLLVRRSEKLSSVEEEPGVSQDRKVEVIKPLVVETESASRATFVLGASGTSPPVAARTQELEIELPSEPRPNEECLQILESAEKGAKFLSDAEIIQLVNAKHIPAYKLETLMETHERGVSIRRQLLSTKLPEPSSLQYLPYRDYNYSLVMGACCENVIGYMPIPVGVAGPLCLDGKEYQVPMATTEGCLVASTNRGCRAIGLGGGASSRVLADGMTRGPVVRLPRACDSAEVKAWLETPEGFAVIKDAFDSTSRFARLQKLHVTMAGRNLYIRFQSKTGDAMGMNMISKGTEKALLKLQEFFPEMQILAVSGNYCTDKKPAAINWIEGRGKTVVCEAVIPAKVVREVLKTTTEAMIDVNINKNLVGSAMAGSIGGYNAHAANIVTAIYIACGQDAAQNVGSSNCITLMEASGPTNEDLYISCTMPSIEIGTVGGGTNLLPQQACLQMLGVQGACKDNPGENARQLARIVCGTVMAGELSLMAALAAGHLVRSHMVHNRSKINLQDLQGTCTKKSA
T1 sequence (G3H338 whole entry): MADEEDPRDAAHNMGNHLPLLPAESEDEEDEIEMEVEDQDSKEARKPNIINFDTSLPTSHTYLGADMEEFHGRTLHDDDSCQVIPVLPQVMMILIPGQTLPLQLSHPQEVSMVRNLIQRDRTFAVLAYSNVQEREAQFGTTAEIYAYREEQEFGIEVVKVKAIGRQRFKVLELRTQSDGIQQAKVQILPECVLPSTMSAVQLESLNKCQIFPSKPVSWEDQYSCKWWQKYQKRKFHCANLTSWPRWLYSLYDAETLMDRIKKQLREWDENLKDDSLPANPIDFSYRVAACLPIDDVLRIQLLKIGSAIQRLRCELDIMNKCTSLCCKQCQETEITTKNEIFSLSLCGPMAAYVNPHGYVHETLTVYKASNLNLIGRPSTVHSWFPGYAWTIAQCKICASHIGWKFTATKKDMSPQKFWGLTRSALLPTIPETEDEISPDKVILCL
Test: Protac activity at CRBN/HMGCR in Insig-1/Insig-2 deficient Chinese hamster SRD15 cells assessed as induction of HMGCR degradation after 16 hrs by immunoblotting analysis
Summary of the method: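 SRD15 cells treated with compound at varying concentrations for 16 h, final DMSO ≤0.1%; RIPA lysates (Lowry protein) immunoblotted for HMGCR, densitometry normalized to actin, DMSO set to 1; DC50 = concentration giving 50% loss versus DMSO, fitted to dose-response curve, mean of 3 independent experiments.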

Row | Structure (SMILES) | DC50
1 | CC(C)c1c(C(=O)Nc2ccccc2)c(-c2cccc(OCCCCCc3cn(CCOCCOCCOCCOCCNc4ccc5c(c4)C(=O)N(C4CCC(=O)NC4=O)C5=O)nn3)c2)c(-c2ccc(F)cc2)n1CC[C@@H](O)C[C@@H](O)CC(=O)O (stereo partly drawn) | > 3000 nM
2 | CC(C)c1c(C(=O)Nc2ccccc2)c(-c2cccc(OCCCc3cn(CCCCOCC#Cc4cccc5c4CN(C4CCC(=O)NC4=O)C5=O)nn3)c2)c(-c2ccc(F)cc2)n1CC[C@@H](O)C[C@@H](O)CC(=O)O (stereo partly drawn) | > 3000 nM
3 | CC(C)c1c(C(=O)Nc2ccccc2)c(-c2cccc(OCCCCCc3cn(CCOCCOCCOCCOCCNc4cccc5c4C(=O)N(C4CCC(=O)NC4=O)C5=O)nn3)c2)c(-c2ccc(F)cc2)n1CC[C@@H](O)C[C@@H](O)CC(=O)O (stereo partly drawn) | 500 nM
4 | CC(C)c1c(C(=O)Nc2ccccc2)c(-c2cccc(OCCCc3cn(CCCCOCCCc4cccc5c4CN(C4CCC(=O)NC4=O)C5=O)nn3)c2)c(-c2ccc(F)cc2)n1CC[C@@H](O)C[C@@H](O)CC(=O)O (stereo partly drawn) | > 3000 nM
5 | CC(C)c1c(C(=O)Nc2ccccc2)c(-c2cccc(OCCCCCc3cn(CCOCCOCCOCCNc4ccc5c(c4)C(=O)N(C4CCC(=O)NC4=O)C5=O)nn3)c2)c(-c2ccc(F)cc2)n1CC[C@@H](O)C[C@@H](O)CC(=O)O (stereo partly drawn) | > 3000 nM
6 | CC(C)c1c(C(=O)Nc2ccccc2)c(-c2cccc(OCCCc3cn(CCCCCCOCCCc4cccc5c4CN(C4CCC(=O)NC4=O)C5=O)nn3)c2)c(-c2ccc(F)cc2)n1CC[C@@H](O)C[C@@H](O)CC(=O)O (stereo partly drawn) | 500 nM
7 | CC(C)c1c(C(=O)Nc2ccccc2)c(-c2cccc(OCCCCc3cn(CCOCCOCCOCCNc4ccc5c(c4)C(=O)N(C4CCC(=O)NC4=O)C5=O)nn3)c2)c(-c2ccc(F)cc2)n1CC[C@@H](O)C[C@@H](O)CC(=O)O (stereo partly drawn) | > 3000 nM
8 | CCN1C(=O)CCC(N2C(=O)c3cccc(NCCOCCOCCOCCOCCn4cc(CCCOc5cccc(-c6c(C(=O)Nc7ccccc7)c(C(C)C)n(CC[C@@H](O)C[C@@H](O)CC(=O)O)c6-c6ccc(F)cc6)c5)nn4)c3C2=O)C1=O (stereo partly drawn) | > 3000 nM
9 | CC(C)c1c(C(=O)Nc2ccccc2)c(-c2cccc(OCCCCc3cn(CCOCCOCCNc4cccc5c4C(=O)N(C4CCC(=O)NC4=O)C5=O)nn3)c2)c(-c2ccc(F)cc2)n1CC[C@@H](O)C[C@@H](O)CC(=O)O (stereo partly drawn) | > 3000 nM
10 | CC(C)c1c(C(=O)Nc2ccccc2)c(-c2cccc(OCCCc3cn(CCCCCOCCCc4cccc5c4CN(C4CCC(=O)NC4=O)C5=O)nn3)c2)c(-c2ccc(F)cc2)n1CC[C@@H](O)C[C@@H](O)CC(=O)O (stereo partly drawn) | 2300 nM
11 | CC(C)c1c(C(=O)Nc2ccccc2)c(-c2cccc(OCCCCCCc3cn(CCCCCCCNc4cccc5c4C(=O)N(C4CCC(=O)NC4=O)C5=O)nn3)c2)c(-c2ccc(F)cc2)n1CC[C@@H](O)C[C@@H](O)CC(=O)O (stereo partly drawn) | 300 nM
12 | CC(C)c1c(C(=O)Nc2ccccc2)c(-c2cccc(OCCCc3cn(CCOCCOCCOCCOCCOCCNc4cccc5c4C(=O)N(C4CCC(=O)NC4=O)C5=O)nn3)c2)c(-c2ccc(F)cc2)n1CC[C@@H](O)C[C@@H](O)CC(=O)O (stereo partly drawn) | 200 nM
13 | CC(C)c1c(C(=O)Nc2ccccc2)c(-c2cccc(OCCCc3cn(CCOCCOCCNc4cccc5c4C(=O)N(C4CCC(=O)NC4=O)C5=O)nn3)c2)c(-c2ccc(F)cc2)n1CC[C@@H](O)C[C@@H](O)CC(=O)O (stereo partly drawn) | > 3000 nM
14 | CC(C)c1c(C(=O)Nc2ccccc2)c(-c2cccc(OCCCCCc3cn(CCOCCOCCOCCNc4cccc5c4C(=O)N(C4CCC(=O)NC4=O)C5=O)nn3)c2)c(-c2ccc(F)cc2)n1CC[C@@H](O)C[C@@H](O)CC(=O)O (stereo partly drawn) | 1800 nM
15 | CC(C)c1c(C(=O)Nc2ccccc2)c(-c2cccc(OCCCc3cn(CCCOCCCc4cccc5c4CN(C4CCC(=O)NC4=O)C5=O)nn3)c2)c(-c2ccc(F)cc2)n1CC[C@@H](O)C[C@@H](O)CC(=O)O (stereo partly drawn) | > 3000 nM
16 | CC(C)c1c(C(=O)Nc2ccccc2)c(-c2cccc(OCCCCCc3cn(CCOCCNc4cccc5c4C(=O)N(C4CCC(=O)NC4=O)C5=O)nn3)c2)c(-c2ccc(F)cc2)n1CC[C@@H](O)C[C@@H](O)CC(=O)O (stereo partly drawn) | 3000 nM
17 | CC(C)c1c(C(=O)Nc2ccccc2)c(-c2cccc(OCCCCCCCc3cn(CCCCCCCNc4cccc5c4C(=O)N(C4CCC(=O)NC4=O)C5=O)nn3)c2)c(-c2ccc(F)cc2)n1CC[C@@H](O)C[C@@H](O)CC(=O)O (stereo partly drawn) | 500 nM

Row | Structure (SMILES) | DC50
18 | CC(C)c1c(C(=O)Nc2ccccc2)c(-c2cccc(OCCCc3cn(CCCCCOCC#Cc4cccc5c4CN(C4CCC(=O)NC4=O)C5=O)nn3)c2)c(-c2ccc(F)cc2)n1CC[C@@H](O)C[C@@H](O)CC(=O)O (stereo partly drawn) | 300 nM
19 | CC(C)c1c(C(=O)Nc2ccccc2)c(-c2cccc(OCCCc3cn(CCCCCCCOCCCc4cccc5c4CN(C4CCC(=O)NC4=O)C5=O)nn3)c2)c(-c2ccc(F)cc2)n1CC[C@@H](O)C[C@@H](O)CC(=O)O (stereo partly drawn) | 600 nM
20 | CC(C)c1c(C(=O)Nc2ccccc2)c(-c2cccc(OCCCCc3cn(CCOCCOCCOCCNc4cccc5c4C(=O)N(C4CCC(=O)NC4=O)C5=O)nn3)c2)c(-c2ccc(F)cc2)n1CC[C@@H](O)C[C@@H](O)CC(=O)O (stereo partly drawn) | > 3000 nM
21 | CC(C)c1c(C(=O)Nc2ccccc2)c(-c2cccc(OCCCc3cn(CCOCCCc4cccc5c4CN(C4CCC(=O)NC4=O)C5=O)nn3)c2)c(-c2ccc(F)cc2)n1CC[C@@H](O)C[C@@H](O)CC(=O)O (stereo partly drawn) | > 3000 nM
22 | CC(C)c1c(C(=O)Nc2ccccc2)c(-c2cccc(OCCCc3cn(CCCCCCOCC#Cc4cccc5c4CN(C4CCC(=O)NC4=O)C5=O)nn3)c2)c(-c2ccc(F)cc2)n1CC[C@@H](O)C[C@@H](O)CC(=O)O (stereo partly drawn) | 200 nM
23 | CC(C)c1c(C(=O)Nc2ccccc2)c(-c2cccc(OCCCc3cn(CCCCCCCOCC#Cc4cccc5c4CN(C4CCC(=O)NC4=O)C5=O)nn3)c2)c(-c2ccc(F)cc2)n1CC[C@@H](O)C[C@@H](O)CC(=O)O (stereo partly drawn) | 700 nM
24 | CC(C)c1c(C(=O)Nc2ccccc2)c(-c2cccc(OCCCc3cn(CCOCC#Cc4cccc5c4CN(C4CCC(=O)NC4=O)C5=O)nn3)c2)c(-c2ccc(F)cc2)n1CC[C@@H](O)C[C@@H](O)CC(=O)O (stereo partly drawn) | > 3000 nM
25 | CC(C)c1c(C(=O)Nc2ccccc2)c(-c2cccc(OCCCCCc3cn(CCOCCOCCOCCOCCOCCNc4cccc5c4C(=O)N(C4CCC(=O)NC4=O)C5=O)nn3)c2)c(-c2ccc(F)cc2)n1CC[C@@H](O)C[C@@H](O)CC(=O)O (stereo partly drawn) | 600 nM
26 | CC(C)c1c(C(=O)Nc2ccccc2)c(-c2cccc(OCCCCCc3cn(CCOCCOCCNc4cccc5c4C(=O)N(C4CCC(=O)NC4=O)C5=O)nn3)c2)c(-c2ccc(F)cc2)n1CC[C@@H](O)C[C@@H](O)CC(=O)O (stereo partly drawn) | > 3000 nM
27 | CC(C)c1c(C(=O)Nc2ccccc2)c(-c2cccc(OCCCCc3cn(CCOCCOCCOCCOCCNc4ccc5c(c4)C(=O)N(C4CCC(=O)NC4=O)C5=O)nn3)c2)c(-c2ccc(F)cc2)n1CC[C@@H](O)C[C@@H](O)CC(=O)O (stereo partly drawn) | > 3000 nM
28 | CC(C)c1c(C(=O)Nc2ccccc2)c(-c2cccc(OCCCCc3cn(CCOCCOCCOCCOCCOCCNc4cccc5c4C(=O)N(C4CCC(=O)NC4=O)C5=O)nn3)c2)c(-c2ccc(F)cc2)n1CC[C@@H](O)C[C@@H](O)CC(=O)O (stereo partly drawn) | > 3000 nM
29 | CC(C)c1c(C(=O)Nc2ccccc2)c(-c2cccc(OCCCc3cn(CCOCCOCCOCCNc4ccc5c(c4)C(=O)N(C4CCC(=O)NC4=O)C5=O)nn3)c2)c(-c2ccc(F)cc2)n1CC[C@@H](O)C[C@@H](O)CC(=O)O (stereo partly drawn) | > 3000 nM
30 | CC(C)c1c(C(=O)Nc2ccccc2)c(-c2cccc(OCCCCc3cn(CCOCCOCCOCCOCCNc4cccc5c4C(=O)N(C4CCC(=O)NC4=O)C5=O)nn3)c2)c(-c2ccc(F)cc2)n1CC[C@@H](O)C[C@@H](O)CC(=O)O (stereo partly drawn) | 400 nM
31 | CC(C)c1c(C(=O)Nc2ccccc2)c(-c2cccc(OCCCc3cn(CCOCCNc4cccc5c4C(=O)N(C4CCC(=O)NC4=O)C5=O)nn3)c2)c(-c2ccc(F)cc2)n1CC[C@@H](O)C[C@@H](O)CC(=O)O (stereo partly drawn) | > 3000 nM
32 | CC(C)c1c(C(=O)Nc2ccccc2)c(-c2cccc(OCCCc3cn(CCOCCOCCOCCNc4cccc5c4C(=O)N(C4CCC(=O)NC4=O)C5=O)nn3)c2)c(-c2ccc(F)cc2)n1CC[C@@H](O)C[C@@H](O)CC(=O)O (stereo partly drawn) | > 3000 nM
33 | CC(C)c1c(C(=O)Nc2ccccc2)c(-c2cccc(OCCCc3cn(CCCOCC#Cc4cccc5c4CN(C4CCC(=O)NC4=O)C5=O)nn3)c2)c(-c2ccc(F)cc2)n1CC[C@@H](O)C[C@@H](O)CC(=O)O (stereo partly drawn) | > 3000 nM
